The source of these data is ChEMBL document CHEMBL1765019, “Design, synthesis and biological activity of thiazolidine-4-carboxylic acid derivatives as novel influenza neuraminidase inhibitors” (Bioorg Med Chem, 2011).

The target of this experiment is Neuraminidase (Influenza A virus, UniProt B4URF0). The experiment in a line: Inhibition of influenza A virus neuraminidase assessed as cleavage of MUNANA substrate by fluorescence assay. The essentials: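 Screening-kit NA enzyme, not from an avian H5N1 strain, incubated with buffer, substrate and inhibitor at 37 °C. Reaction stopped with stop solution. IC50 taken from percent inhibition plotted against inhibitor concentration; each point in duplicate.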
For the compound `O=C(O)[C@@H]1CSC(c2ccccc2)N1` (mixture of isomers), the IC50 (in general, the midpoint of a concentration-inhibition curve) was found to be 21.3 µM.

Take `NCC(=O)N1C(c2ccccc2O)SC[C@H]1C(=O)O` (mixture of isomers): the half-inhibitory concentration (IC50) stood at 0.21 µM.

Regarding `O=C(O)[C@@H]1CSC(c2ccccc2O)N1` (mixture of isomers), the IC50 amounted to 20.2 µM.

With `O=C(O)c1ccccc1C1N[C@H](C(=O)O)CS1` (mixture of isomers), the 50% inhibitory concentration (IC50) amounted to 18.1 µM.

Regarding `N#Cc1ccc(C2N[C@H](C(=O)O)CS2)cc1` (mixture of isomers), the IC50 was determined as 23.4 µM.

As for `O=C(O)[C@@H]1CSC(c2ccccc2[N+](=O)[O-])N1` (mixture of isomers), the IC50 is 22.5 µM.

Turning to `COc1cccc(C2N[C@H](C(=O)O)CS2)c1O` (mixture of isomers), the 50% inhibitory concentration (IC50) was determined as 12.3 µM.

On to `O=C(O)[C@@H]1CSC(c2ccco2)N1` (mixture of isomers), for which the IC50 was determined as 43.1 µM.

For `O=C(O)[C@@H]1CSC(c2ccccc2)N1C(=O)CCl` (mixture of isomers), the IC50 was 7.53 µM.

For the compound `O=C(O)[C@@H]1CSC(c2ccccc2O)N1C(=O)CCl` (mixture of isomers), the IC50 was found to be 5.84 µM.

On to `O=C(O)c1ccccc1C1SC[C@@H](C(=O)O)N1C(=O)CCl` (mixture of isomers), for which the concentration for half-maximal inhibition (IC50) is 10.7 µM.

Take `N#Cc1ccc(C2SC[C@@H](C(=O)O)N2C(=O)CCl)cc1` (mixture of isomers): the IC50 came out at 8.64 µM.

As for `O=C(O)[C@@H]1CSC(c2ccccc2[N+](=O)[O-])N1C(=O)CCl` (mixture of isomers), the IC50 was 7.65 µM.

Take `COc1cccc(C2SC[C@@H](C(=O)O)N2C(=O)CCl)c1O` (mixture of isomers): the IC50 stood at 7.92 µM.

Turning to `O=C(O)[C@@H]1CSC(c2ccco2)N1C(=O)CCl` (mixture of isomers), the IC50 came out at 12.9 µM.

As to `O=C(O)[C@@H]1CSC(c2ccccc2)N1C(=O)Cc1ccccc1` (mixture of isomers), the IC50 amounted to 1.21 µM.

`O=C(O)[C@@H]1CSC(c2ccccc2O)N1C(=O)Cc1ccccc1` (mixture of isomers): the IC50 was found to be 0.65 µM.

As for `O=C(O)c1ccccc1C1SC[C@@H](C(=O)O)N1C(=O)Cc1ccccc1` (mixture of isomers), the IC50 was 1.92 µM.

For the compound `N#Cc1ccc(C2SC[C@@H](C(=O)O)N2C(=O)Cc2ccccc2)cc1` (mixture of isomers), the IC50 is 2.47 µM.

For `O=C(O)[C@@H]1CSC(c2ccccc2[N+](=O)[O-])N1C(=O)Cc1ccccc1` (mixture of isomers), the 50% inhibitory concentration (IC50) worked out at 1.87 µM.

As to `COc1cccc(C2SC[C@@H](C(=O)O)N2C(=O)Cc2ccccc2)c1O` (mixture of isomers), the IC50 is 1.62 µM.

With `O=C(O)[C@@H]1CSC(c2ccco2)N1C(=O)Cc1ccccc1` (mixture of isomers), the IC50 was found to be 2.89 µM.

For the compound `NCC(=O)N1C(c2ccccc2)SC[C@H]1C(=O)O` (mixture of isomers), the IC50 worked out at 0.53 µM.

For `NCC(=O)N1C(c2ccccc2C(=O)O)SC[C@H]1C(=O)O` (mixture of isomers), the 50% inhibitory concentration (IC50) came to 0.28 µM.

With `N#Cc1ccc(C2SC[C@@H](C(=O)O)N2C(=O)CN)cc1` (mixture of isomers), the half-inhibitory concentration (IC50) is 0.81 µM.

As to `NCC(=O)N1C(c2ccccc2[N+](=O)[O-])SC[C@H]1C(=O)O` (mixture of isomers), the half-maximal inhibitory concentration (IC50) came to 1.02 µM.

On to `COc1cccc(C2SC[C@@H](C(=O)O)N2C(=O)CN)c1O` (mixture of isomers), for which the concentration for half-maximal inhibition (IC50) is 0.14 µM.

As for `NCC(=O)N1C(c2ccco2)SC[C@H]1C(=O)O` (mixture of isomers), the concentration for half-maximal inhibition (IC50) worked out at 0.98 µM.
